Laboratory results as given in ChEMBL document CHEMBL3612038, “N-Alkyl/aryl-4-(3-substituted-3-phenylpropyl)piperazine-1-carbothioamide as dual-action vaginal microbicides with reverse transcriptase inhibition” (Eur J Med Chem, 2015).
Values after ≈ are worked out from the molar mass of the structure shown.

Tests used:
[1] = Effect on Lactobacillus jensenii ATCC 25258 62G assessed as effect on microbial proliferation at 200 ug/ml incubated for 24 hrs
Outline: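 L. jensenii ATCC 25258 (strain 62G) in 6% Rogosa SL broth with 0.132% acetic acid; serial compound dilutions or vehicle in triplicate, ~1000 CFU per well, 24 h at 37 °C, humidified 5% CO2; growth read as OD610, expressed relative to control = 100.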

Aspergillus fumigatus = assay: Antifungal activity against Aspergillus fumigatus incubated for 48 hrs by broth micro-dilution method; format: functional
Outline: (§1)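 Broth microdilution per NCCLS guidelines in RPMI 1640 buffered with MOPS; starting inoculum 1–5 × 10^3 CFU/mL; plates incubated at 35 °C, MIC read after 48 h.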

[2] = Tmax in New-Zealand rabbit at 33 mg/kg dosed through vaginal administration by LC-MS/MS method; format: ADME, organism-based, Oryctolagus cuniculus; conditions: in vivo
Outline: (§2)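 Female New Zealand rabbits received a single vaginal dose of 33 mg/kg. Drug in plasma was quantified by LC-MS/MS on a C18 column with phenacetin as internal standard. For each plasma sample (50 µL), 200 µL of internal-standard solution (200 ng/mL phenacetin in acetonitrile) was added. Samples were mixed, centrifuged at 13,000 rpm for 20 min, and the supernatant injected. The method was validated to FDA bioanalytical criteria.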

Cryptococcus neoformans = assay: Antifungal activity against Cryptococcus neoformans incubated for 48 hrs by broth micro-dilution method; format: functional; outline: as §1
Candida parapsilosis = assay: Antifungal activity against Candida parapsilosis ATCC 22019 incubated for 48 hrs by broth micro-dilution method; format: functional; conditions: Lodderomyces parapsilosis, ATCC 22019, 48 h; outline: as §1
[3] = Stability in simulated vaginal fluid at pH 4.2 at 200 ng/ml by LC-MS/MS method; conditions: buffer
Trichomonas vaginalis [4] = assay: Anti-trichomonas activity against MTZ-susceptible Trichomonas vaginalis incubated for 3 to 48 hrs by trypan blue exclusion assay; format: functional
Outline: (§3)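 Trichomonas vaginalis trophozoites (5 × 10^4/L as printed) in TYM medium; DMSO stocks (100.0 mg/mL) serially diluted in TYM to 0.1 mg/mL, DMSO/TYM vehicle controls. Anaerobic incubation at 37 °C; viability checked 3–48 h by microscopy (200×) with trypan blue exclusion. MIC = lowest concentration killing all cells within 48 h.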

[5] = target: Human immunodeficiency virus type 1 reverse transcriptase (Human immunodeficiency virus 1) (UniProt Q72547); assay: Inhibition of HIV1 reverse transcriptase at 100 ug/ml incubated for 1 hr by ELISA method
Outline: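 Non-radioactive colorimetric ELISA: template/primer with dNTPs plus HIV-1 RT in lysis buffer ± compound (100 µg/mL), 1 h at 37 °C; RT-free buffer as negative control, nevirapine as positive control. Product captured on streptavidin plate 1 h at 37 °C, detected with anti-DIG-POD and ABTS, OD 405 nm.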

[6] = Cmax in New-Zealand rabbit at 33 mg/kg dosed through vaginal administration by LC-MS/MS method; format: ADME, organism-based, Oryctolagus cuniculus; set-up: dose 33 mg/kg; conditions: in vivo; outline: as §2
[7] = test system: Trichophyton mentagrophytes; assay: Antifungal activity against Trichophyton mentagrophytes incubated for 48 hrs by broth micro-dilution method; format: functional; outline: as §1
Trichomonas vaginalis [8] = assay: Anti-trichomonas activity against MTZ-resistant Trichomonas vaginalis incubated for 3 to 48 hrs by trypan blue exclusion assay; format: functional; outline: as §3
Oryctolagus cuniculus = assay: Drug level in plasma of New-Zealand rabbit at 33 mg/kg dosed through vaginal administration by LC-MS/MS method; format: ADME, organism-based; conditions: in vivo, other; outline: as §2
[9] = AUC (0 to infinity) in New-Zealand rabbit at 33 mg/kg dosed through vaginal administration by LC-MS/MS method; format: ADME, organism-based, Oryctolagus cuniculus; set-up: dose 33 mg/kg, time infinity; conditions: in vivo; outline: as §2
[10] = Spermicidal activity in liquefied human semen assessed as reduction in motile spermatozoa incubated at 37 degC for 30 mins; format: functional, Sperm; conditions: for minimal effective concentration: Homo sapiens, Sperm, Semen, 0.5 h, read-out: MEC
Outline: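 Compounds dissolved in minimal DMSO, diluted with 0.85% saline to 1.0% test solution; liquefied human semen mixed 1:5 with test solution, vortexed 10 s; motile sperm scored by phase-contrast microscopy over 60 s in five fields. MEC = lowest concentration immobilizing 100% of sperm, still immotile after dilution with nutrient medium.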

Candida albicans = assay: Antifungal activity against Candida albicans incubated for 48 hrs by broth micro-dilution method; format: functional; outline: as §1
Sporothrix schenckii = assay: Antifungal activity against Sporothrix schenckii incubated for 48 hrs by broth micro-dilution method; format: functional; outline: as §1
[11] = Terminal half life in New-Zealand rabbit at 33 mg/kg dosed through vaginal administration by LC-MS/MS method; format: ADME, organism-based, Oryctolagus cuniculus; conditions: in vivo, read-out: beta t1/2 (converted); outline: as §2
Trichomonas vaginalis [12] = assay: Resistance index, ratio of MIC for MTZ-resistant Trichomonas vaginalis to MIC for MTZ-susceptible Trichomonas vaginalis; format: functional
HeLa = assay: Cytotoxicity against human HeLa cells assessed as reduction in cell viability at 200 ug/ml incubated for 24 hrs by MTT assay; format: cell-based
Outline: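 HeLa cells seeded at 5 × 10^4 per well, exposed 24 h to compound dilutions in culture medium or vehicle control; MTT (5 mg/mL in pH 7.4 buffer) added, formazan dissolved in DMSO, absorbance read at 540 nm.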

Row | SMILES | Activity [1] | MIC (Aspergillus fumigatus) | Tmax [2] | MIC (Cryptococcus neoformans) | MIC (Candida parapsilosis) | Stability [3] | MIC (Trichomonas vaginalis [4]) | inhibition [5] | Cmax [6] | MIC [7] | MIC (Trichomonas vaginalis [8]) | Drug uptake (Oryctolagus cuniculus) | AUC(0-inf) [9] | MEC [10] | minimal effective concentration [10] | MIC (Candida albicans) | MIC (Sporothrix schenckii) | half-life [11] | Ratio (Trichomonas vaginalis [12]) | Activity (HeLa)
1 | CCCCNC(=S)N1CCN(CCC(=O)c2ccccc2)CC1 | Non-toxic | > 81.2 µM | 0.75 h | 9.34 µM (≈ 3.11 µg/mL) | > 81.2 µM | > 1 h | 46.7 µM (≈ 15.6 µg/mL) | 72.3% | 4.43 ng/mL | 9.34 µM (≈ 3.11 µg/mL) | 188 µM (≈ 62.6 µg/mL) | Not Active | 14.7 ng·h/mL | 0.01% | 300 µM | 74.8 µM (≈ 24.9 µg/mL) | > 81.2 µM | 4.67 h | 4 | Non-toxic
2 | O=C(CCN1CCN(C(=S)NC2CCCCC2)CC1)c1ccccc1 | Non-toxic | > 81.2 µM |  | 8.6 µM (≈ 3.09 µg/mL) | > 81.2 µM |  | 43.3 µM (≈ 15.6 µg/mL) | 47.7% |  | 4.33 µM (≈ 1.56 µg/mL) | 175 µM (≈ 62.8 µg/mL) |  |  | 0.05% | 1390 µM | 34.7 µM (≈ 12.5 µg/mL) | > 81.2 µM |  | 2 | Non-toxic
3 | CCCCNC(=S)N1CCN(CCC(O)c2ccccc2)CC1 (configuration not stated) | Non-toxic | > 81.2 µM |  | > 81.2 µM | > 81.2 µM |  | 46.4 µM (≈ 15.6 µg/mL) | 29.1% |  | > 81.2 µM | 187 µM (≈ 62.6 µg/mL) |  |  | 0.05% | 1490 µM | > 81.2 µM | > 81.2 µM |  | 4 | Non-toxic
4 | O=C(CCN1CCN(C(=S)NCCc2ccccc2)CC1)c1ccccc1 | Non-toxic | > 81.2 µM |  | > 81.2 µM | > 81.2 µM |  | 40.8 µM (≈ 15.6 µg/mL) | 50.2% |  | > 81.2 µM | 164 µM (≈ 62.6 µg/mL) |  |  | 0.01% | 260 µM | > 81.2 µM | > 81.2 µM |  | 2 | Non-toxic
5 | O=C(CCN1CCN(C(=S)Nc2ccccc2)CC1)c1ccccc1 | Non-toxic | > 81.2 µM |  | 17.6 µM (≈ 6.22 µg/mL) | > 81.2 µM |  | 88.5 µM (≈ 31.3 µg/mL) | 49.2% |  | 17.6 µM (≈ 6.22 µg/mL) | 354 µM (≈ 125 µg/mL) |  |  | 0.1% | 2830 µM | > 81.2 µM | > 81.2 µM |  | 2 | Non-toxic
6 | OC(CCN1CCN(C(=S)Nc2ccccc2)CC1)c1ccccc1 (configuration not stated) | Non-toxic | > 81.2 µM |  | > 81.2 µM | > 81.2 µM |  |  |  |  | > 81.2 µM | 352 µM (≈ 125 µg/mL) |  |  | 0.1% | 2820 µM | > 81.2 µM | > 81.2 µM |  | 2 | Non-toxic
7 | OC(CCN1CCN(C(=S)NCc2ccccc2)CC1)c1ccccc1 (configuration not stated) | Non-toxic | > 81.2 µM |  | > 81.2 µM | > 81.2 µM |  | 169 µM (≈ 62.6 µg/mL) | 47.2% |  | > 81.2 µM | 339 µM (≈ 125 µg/mL) |  |  | 0.05% | 1350 µM | > 81.2 µM | > 81.2 µM |  | 2 | Non-toxic
8 | OC(Cn1cncn1)(Cn1cncn1)c1ccc(F)cc1F [FLUCONAZOLE] |  | > 81.2 µM |  | 6.53 µM (≈ 2 µg/mL) | 6.53 µM (≈ 2 µg/mL) |  |  |  |  | > 81.2 µM |  |  |  |  |  | 3.26 µM (≈ 0.998 µg/mL) | 6.53 µM (≈ 2 µg/mL) |  |  | 
9 | O=C(CCN1CCN(C(=S)NCc2ccccc2)CC1)c1ccccc1 | Non-toxic | > 81.2 µM |  | 8.47 µM (≈ 3.11 µg/mL) | > 81.2 µM |  | 85.1 µM (≈ 31.3 µg/mL) | 58.3% |  | 4.22 µM (≈ 1.55 µg/mL) | 341 µM (≈ 125 µg/mL) |  |  | 0.1% | 2720 µM | 67.9 µM (≈ 25 µg/mL) | > 81.2 µM |  | 2 | Non-toxic
10 | FC(F)(F)c1ccc(OC(CCN2CCN(C(=S)NCc3ccccc3)CC2)c2ccccc2)cc1 (configuration not stated) | Non-toxic | > 81.2 µM |  | 12.1 µM (≈ 6.21 µg/mL) | > 81.2 µM |  | 60.9 µM (≈ 31.3 µg/mL) | 51% |  | 6.07 µM (≈ 3.12 µg/mL) | 243 µM (≈ 125 µg/mL) |  |  | >1% | > 19500 µM | > 81.2 µM | > 81.2 µM |  | 2 | Non-toxic
11 | CCCCNC(=S)N1CCN(CCC(Oc2ccc(C(F)(F)F)cc2)c2ccccc2)CC1 (configuration not stated) | Non-toxic | > 81.2 µM |  | > 81.2 µM | > 81.2 µM |  | 130 µM (≈ 62.6 µg/mL) | 59.6% |  | > 81.2 µM | 261 µM (≈ 125 µg/mL) |  |  | >1% | > 20900 µM | > 81.2 µM | > 81.2 µM |  | 2 | Non-toxic
12 | OC(CCN1CCN(C(=S)NCCc2ccccc2)CC1)c1ccccc1 (configuration not stated) | Non-toxic | > 81.2 µM |  | > 81.2 µM | > 81.2 µM |  | 40.6 µM (≈ 15.6 µg/mL) | 45.3% |  | > 81.2 µM | 163 µM (≈ 62.6 µg/mL) |  |  | 0.1% | 2610 µM | > 81.2 µM | > 81.2 µM |  | 4 | Non-toxic
13 | FC(F)(F)c1ccc(OC(CCN2CCN(C(=S)Nc3ccccc3)CC2)c2ccccc2)cc1 (configuration not stated) | Non-toxic | > 81.2 µM |  | > 81.2 µM | > 81.2 µM |  | 50.1 µM (≈ 25 µg/mL) | 21.1% |  | > 81.2 µM |  |  |  | 0.05% | 1000 µM | > 81.2 µM | > 81.2 µM |  | 2 | Non-toxic
14 | Cc1ncc([N+](=O)[O-])n1CCO [METRONIDAZOLE] |  |  |  |  |  |  | 19.7 µM (≈ 3.37 µg/mL) |  |  |  | 293 µM (≈ 50.1 µg/mL) |  |  |  |  |  |  |  | 15 | 
15 | FC(F)(F)c1ccc(OC(CCN2CCN(C(=S)NC3CCCCC3)CC2)c2ccccc2)cc1 (configuration not stated) | Non-toxic | > 81.2 µM |  | > 81.2 µM | > 81.2 µM |  | 64.3 µM (≈ 32.5 µg/mL) | 24.3% |  | > 81.2 µM | 495 µM (≈ 250 µg/mL) |  |  | >1% | > 19800 µM | > 81.2 µM | > 81.2 µM |  | 2 | Non-toxic
16 | FC(F)(F)c1ccc(OC(CCN2CCN(C(=S)NCCc3ccccc3)CC2)c2ccccc2)cc1 (configuration not stated) | Non-toxic | > 81.2 µM |  | > 81.2 µM | > 81.2 µM |  | 47.3 µM (≈ 25 µg/mL) | 38.4% |  | > 81.2 µM | 118 µM (≈ 62.5 µg/mL) |  |  | >1% | > 19000 µM | > 81.2 µM | > 81.2 µM |  | 2 | Non-toxic
17 | OC(CCN1CCN(C(=S)NC2CCCCC2)CC1)c1ccccc1 (configuration not stated) | Non-toxic | > 81.2 µM |  | > 81.2 µM | > 81.2 µM |  | 173 µM (≈ 62.6 µg/mL) | 24.3% |  | > 81.2 µM | 174 µM (≈ 62.8 µg/mL) |  |  | 1% | 27700 µM | > 81.2 µM | > 81.2 µM |  | 2 | Non-toxic
